IC50 data for four compounds are collected here from ChEMBL document CHEMBL1157340, “Highly substituted terphenyls as inhibitors of parasite cGMP-dependent protein kinase activity” (J Nat Prod, 2006).

The structures appear in SMILES notation.

Experiment [1] addresses cGMP-dependent protein kinase (Eimeria tenella). Kind of experiment: Inhibition of Eimeria tenella cGMP-dependent protein kinase assessed as inhibition of transfer of phosphate group by radiometric assay.
Another experiment deals with Toxoplasma gondii. Briefly: Antiparasitic activity against Toxoplasma gondii in human foreskin fibroblast by beta-galactosidase assay. Type of experiment: functional, organism-based. The method, boiled down:
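Human foreskin fibroblasts grown to confluence, then infected with T. gondii strain stably expressing bacterial β-galactosidase; parasite growth allowed 5 days with test samples present. Chlorophenol red-β-D-galactopyranoside added, further 2–4 h incubation, absorbance read at 570 nm as measure of parasite viability. IC50 reported.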

In the case of `CN1CCC(c2cc(-c3ccncc3)c(-c3ccc(F)cc3)[nH]2)CC1`, the IC50 in experiment [1] was < 0.001 µM; with Toxoplasma gondii, 0.21 µM.
For `COc1cc(-c2ccccc2)c(O)c(O)c1-c1ccccc1` [TERFEROL] the same measures were 3.9 µM and 26.8 µM.
For `COc1c(O)c(-c2ccccc2)cc(O)c1-c1cc(O)ccc1O` the same measures were 5.8 µM and 9.5 µM.
For `COc1c(O)c(-c2ccccc2)cc(O)c1-c1ccccc1O`, in that order: 5.2 µM and 10.4 µM.
